Key:
[1] = Displacement of [3H]diprenorphine from zebrafish delta1b opioid receptor expressed in HEK293 cell membranes by radioligand displacement assay; set-up: species or system Danio rerio
Procedure, shortened: (§1)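 Competition binding on membranes from stably transfected HEK293 cells expressing the zebrafish μ, δ1a or δ1b receptor. Cells were grown to 80% confluence, harvested and pelleted before membrane preparation. [3H]-diprenorphine served as radioligand. Nonspecific binding was defined with 10 μM naloxone. Data were fitted to a one-site displacement model.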

[2] = Displacement of [3H]diprenorphine from zebrafish delta1a opioid receptor expressed in HEK293 cell membranes by radioligand displacement assay; set-up: species or system Danio rerio; procedure, shortened: as §1
[3] = Displacement of [3H]diprenorphine from zebrafish mu opioid receptor expressed in HEK293 cell membranes by radioligand displacement assay; set-up: species or system Danio rerio; procedure, shortened: as §1
Danio rerio = species: Danio rerio; assay: Selectivity index, ratio of Ki for zebrafish delta1a opioid receptor to Ki for zebrafish mu opioid receptor

NC(=O)[C@H](Cc1ccc(I)cc1)NC(=O)[C@H](Cc1c[nH]c2ccccc12)NC(=O)[C@@H]1CCCN1C(=O)[C@@H](N)Cc1ccc(O)cc1
Ki [1]: 1960 nM | Ki [2]: 1590 nM | Ki [3]: 294 nM

CC(C)C[C@H](NC(=O)[C@H](Cc1ccc(Cl)cc1)NC(=O)CNC(=O)CNC(=O)[C@@H](N)Cc1ccc(O)cc1)C(=O)O
Ki [1]: 40.6 nM | Ki [2]: 44.5 nM | Ki [3]: 312 nM

CC(C)C[C@H](NC(=O)[C@H](Cc1ccccc1F)NC(=O)CNC(=O)CNC(=O)[C@@H](N)Cc1ccc(O)cc1)C(=O)O
Ki [1]: 91.1 nM | Ki [2]: 115 nM | Ki [3]: 2230 nM

CC(C)C[C@H](NC(=O)[C@H](Cc1ccccc1I)NC(=O)CNC(=O)CNC(=O)[C@@H](N)Cc1ccc(O)cc1)C(=O)O
Ki [1]: 28.5 nM | Ki [2]: 15.5 nM | Ki [3]: 401 nM

NC(=O)[C@H](Cc1ccc(F)cc1)NC(=O)[C@H](Cc1c[nH]c2ccccc12)NC(=O)[C@@H]1CCCN1C(=O)[C@@H](N)Cc1ccc(O)cc1
Ki [1]: 4800 nM | Ki [2]: 5330 nM | Ki [3]: 51.6 nM

CC(C)C[C@H](NC(=O)[C@H](Cc1ccc(Br)cc1)NC(=O)CNC(=O)CNC(=O)[C@@H](N)Cc1ccc(O)cc1)C(=O)O
Ki [1]: 27.6 nM | Ki [2]: 34.1 nM | Ki [3]: 287 nM

NC(=O)[C@H](Cc1ccccc1)NC(=O)[C@H](Cc1c[nH]c2ccccc12)NC(=O)[C@@H]1CCCN1C(=O)[C@@H](N)Cc1ccc(O)cc1 [ENDOMORPHIN-1]
Ratio Ki (Danio rerio): 258 | Ki [1]: 6200 nM | Ki [2]: 8470 nM | Ki [3]: 32.8 nM

CC(C)C[C@H](NC(=O)[C@H](Cc1ccc(F)cc1)NC(=O)CNC(=O)CNC(=O)[C@@H](N)Cc1ccc(O)cc1)C(=O)O
Ki [1]: 10.6 nM | Ki [2]: 11.7 nM | Ki [3]: 210 nM

CC(C)C[C@H](NC(=O)[C@H](Cc1ccc(I)cc1)NC(=O)CNC(=O)CNC(=O)[C@@H](N)Cc1ccc(O)cc1)C(=O)O
Ki [1]: 52.9 nM | Ki [2]: 44.6 nM | Ki [3]: 540 nM

NC(=O)[C@H](Cc1ccc(Br)cc1)NC(=O)[C@H](Cc1c[nH]c2ccccc12)NC(=O)[C@@H]1CCCN1C(=O)[C@@H](N)Cc1ccc(O)cc1
Ki [1]: 2680 nM | Ki [2]: 1900 nM | Ki [3]: 135 nM

CC(C)C[C@H](NC(=O)[C@H](Cc1ccccc1Br)NC(=O)CNC(=O)CNC(=O)[C@@H](N)Cc1ccc(O)cc1)C(=O)O
Ki [1]: 32.3 nM | Ki [2]: 24.2 nM | Ki [3]: 1430 nM

CC(C)C[C@H](NC(=O)[C@H](Cc1ccccc1Cl)NC(=O)CNC(=O)CNC(=O)[C@@H](N)Cc1ccc(O)cc1)C(=O)O
Ki [1]: 57.2 nM | Ki [2]: 42.8 nM | Ki [3]: 1210 nM

NC(=O)[C@H](Cc1ccc(Cl)cc1)NC(=O)[C@H](Cc1c[nH]c2ccccc12)NC(=O)[C@@H]1CCCN1C(=O)[C@@H](N)Cc1ccc(O)cc1
Ki [1]: 2330 nM | Ki [2]: 1700 nM | Ki [3]: 71.9 nM

— ChEMBL document CHEMBL3621177, “Modulation of the Interaction between a Peptide Ligand and a G Protein-Coupled Receptor by Halogen Atoms” (ACS Med Chem Lett, 2015)
